Experimental data: ChEMBL document CHEMBL4765483 (J Med Chem, 2021)

biological target: T1, Adenosine receptor A2b (Homo sapiens) (UniProt P29275); assay: Displacement of [3H]DPCPX from human adenosine A2B receptor expressed in HEK293 cell membranes at 1 uM incubated for 30 mins by scintillation counting method; conditions: Cell membrane
T1 sequence (whole entry): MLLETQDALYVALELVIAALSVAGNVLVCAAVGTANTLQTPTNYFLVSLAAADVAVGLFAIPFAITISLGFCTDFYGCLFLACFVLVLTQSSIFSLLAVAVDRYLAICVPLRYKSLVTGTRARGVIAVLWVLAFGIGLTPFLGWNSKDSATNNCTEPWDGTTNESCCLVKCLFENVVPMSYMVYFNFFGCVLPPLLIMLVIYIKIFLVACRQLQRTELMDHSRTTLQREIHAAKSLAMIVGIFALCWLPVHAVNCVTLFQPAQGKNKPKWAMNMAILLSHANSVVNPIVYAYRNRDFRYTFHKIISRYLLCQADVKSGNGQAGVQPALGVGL

Compound	inhibition [%]
CCC(C)OC(=O)C1=C(C)NC(=O)NC1c1cccs1 (racemic)	7
CCSC(=O)C1=C(C)NC(=O)NC1c1cccs1 (racemic)	1
CC1=C(C(=O)OC(C)(C)C)C(c2ccco2)NC(=O)N1C (racemic)	26
CCC(CC)OC(=O)C1=C(C)NC(=O)NC1c1cccs1 (racemic)	6
CCSC(=O)C1=C(C)NC(=O)NC1c1ccco1 (racemic)	29
CCN(CC)C(=O)C1=C(C)NC(=O)NC1c1cccs1 (racemic)	22
CCC(CC)OC(=O)C1=C(C)NC(=O)NC1c1ccsc1 (racemic)	26
CC1=C(C(=O)C2CC2)C(c2cccs2)NC(=O)N1 (racemic)	1
COC(=O)C1=C(C)N(C)C(=O)NC1c1cccs1 (racemic)	17
COC(=O)C1=C(C)N(C)C(=O)NC1c1ccco1 (racemic)	31
CC1=C(C(=O)OC(C)(C)C)C(c2cccs2)NC(=O)N1C (racemic)	24
CCOP(=O)(OCC)C1=C(C)NC(=O)NC1c1ccsc1 (racemic)	1

More lines, now with the values ahead:

inhibition [%]	Compound
2	CC1=C(C(=O)OCC(C)C)C(c2cccs2)NC(=O)N1C (racemic)
18	CC1=C(C(=O)OCC(C)C)C(c2ccco2)NC(=S)N1 (racemic)
7	COC(=O)C1=C(C)N(C)C(=O)NC1c1ccoc1 (racemic)
3	CCCOC(=O)C1=C(C)NC(=S)NC1c1cccs1 (racemic)
9	CC1=C(C(=O)OC(C)(C)C)C(c2ccco2)NC(=S)N1 (racemic)
10	COC(=O)C1=C(C)NC(=S)NC1c1cccs1 (racemic)
1	CC1=C(C(=O)OCC(C)C)C(c2ccoc2)NC(=S)N1 (racemic)
38	COC(=O)C1=C(C)NC(=S)NC1c1ccsc1 (racemic)
3	CCOP(=O)(OCC)C1=C(C)NC(=O)NC1c1ccoc1 (racemic)
3	CC1=C(C(=O)NC(C)C)C(c2ccoc2)NC(=O)N1 (racemic)

biological target: T2, Adenosine receptor A1 (Homo sapiens) (UniProt P30542); assay: Displacement of [3H]DPCPX from human adenosine A1 receptor expressed in CHO cell membranes at 1 uM incubated for 60 mins by scintillation counting method; conditions: Cell membrane
T2 sequence (whole entry): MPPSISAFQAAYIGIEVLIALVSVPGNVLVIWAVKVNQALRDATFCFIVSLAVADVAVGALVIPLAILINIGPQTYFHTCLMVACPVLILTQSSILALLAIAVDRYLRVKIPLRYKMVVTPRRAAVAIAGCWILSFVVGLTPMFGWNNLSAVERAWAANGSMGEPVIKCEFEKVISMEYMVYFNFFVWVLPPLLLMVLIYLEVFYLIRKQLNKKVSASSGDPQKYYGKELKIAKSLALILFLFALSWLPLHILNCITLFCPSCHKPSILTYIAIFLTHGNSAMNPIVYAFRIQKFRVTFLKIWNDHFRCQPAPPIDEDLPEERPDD

Compound	inhibition [%]
CCC(C)OC(=O)C1=C(C)NC(=O)NC1c1cccs1 (racemic)	5
CCSC(=O)C1=C(C)NC(=O)NC1c1cccs1 (racemic)	6
CC1=C(C(=O)OC(C)(C)C)C(c2ccco2)NC(=O)N1C (racemic)	44
CCC(CC)OC(=O)C1=C(C)NC(=O)NC1c1cccs1 (racemic)	13
CCSC(=O)C1=C(C)NC(=O)NC1c1ccco1 (racemic)	6
CCN(CC)C(=O)C1=C(C)NC(=O)NC1c1cccs1 (racemic)	13
CCC(CC)OC(=O)C1=C(C)NC(=O)NC1c1ccsc1 (racemic)	22
CC1=C(C(=O)C2CC2)C(c2cccs2)NC(=O)N1 (racemic)	1
COC(=O)C1=C(C)N(C)C(=O)NC1c1cccs1 (racemic)	30
COC(=O)C1=C(C)N(C)C(=O)NC1c1ccco1 (racemic)	45
CC1=C(C(=O)OC(C)(C)C)C(c2cccs2)NC(=O)N1C (racemic)	18
CCOP(=O)(OCC)C1=C(C)NC(=O)NC1c1ccsc1 (racemic)	4

Second part, the molecule after the results:

inhibition [%]	Compound
9	CC1=C(C(=O)OCC(C)C)C(c2cccs2)NC(=O)N1C (racemic)
7	CC1=C(C(=O)OCC(C)C)C(c2ccco2)NC(=S)N1 (racemic)
15	COC(=O)C1=C(C)N(C)C(=O)NC1c1ccoc1 (racemic)
7	CCCOC(=O)C1=C(C)NC(=S)NC1c1cccs1 (racemic)
3	CC1=C(C(=O)OC(C)(C)C)C(c2ccco2)NC(=S)N1 (racemic)
1	COC(=O)C1=C(C)NC(=S)NC1c1cccs1 (racemic)
12	CC1=C(C(=O)OCC(C)C)C(c2ccoc2)NC(=S)N1 (racemic)
3	COC(=O)C1=C(C)NC(=S)NC1c1ccsc1 (racemic)
1	CCOP(=O)(OCC)C1=C(C)NC(=O)NC1c1ccoc1 (racemic)
1	CC1=C(C(=O)NC(C)C)C(c2ccoc2)NC(=O)N1 (racemic)

biological target: Adenosine receptor A2a (Homo sapiens) (UniProt P29274); assay: Displacement of [3H]ZM2421385 from adenosine A2A receptor expressed in human HeLa cell membranes at 1 uM incubated for 30 mins by scintillation counting method; conditions: Cell membrane
Sequence (P29274 whole entry): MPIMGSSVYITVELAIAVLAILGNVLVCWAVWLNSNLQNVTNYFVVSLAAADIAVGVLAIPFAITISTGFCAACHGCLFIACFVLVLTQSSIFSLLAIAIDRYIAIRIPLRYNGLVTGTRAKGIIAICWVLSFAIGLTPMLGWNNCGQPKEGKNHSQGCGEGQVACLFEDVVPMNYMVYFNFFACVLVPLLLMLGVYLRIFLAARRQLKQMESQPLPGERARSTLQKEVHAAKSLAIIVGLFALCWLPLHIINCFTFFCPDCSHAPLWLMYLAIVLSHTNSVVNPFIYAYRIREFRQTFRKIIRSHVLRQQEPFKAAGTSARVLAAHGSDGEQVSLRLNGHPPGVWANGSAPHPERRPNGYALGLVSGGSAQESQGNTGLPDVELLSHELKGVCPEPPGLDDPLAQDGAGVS

Compound	inhibition [%]
CCC(C)OC(=O)C1=C(C)NC(=O)NC1c1cccs1 (racemic)	2
CCSC(=O)C1=C(C)NC(=O)NC1c1cccs1 (racemic)	8
CC1=C(C(=O)OC(C)(C)C)C(c2ccco2)NC(=O)N1C (racemic)	20
CCC(CC)OC(=O)C1=C(C)NC(=O)NC1c1cccs1 (racemic)	4
CCSC(=O)C1=C(C)NC(=O)NC1c1ccco1 (racemic)	2
CCN(CC)C(=O)C1=C(C)NC(=O)NC1c1cccs1 (racemic)	15
CCC(CC)OC(=O)C1=C(C)NC(=O)NC1c1ccsc1 (racemic)	1
CC1=C(C(=O)C2CC2)C(c2cccs2)NC(=O)N1 (racemic)	1
COC(=O)C1=C(C)N(C)C(=O)NC1c1cccs1 (racemic)	49
COC(=O)C1=C(C)N(C)C(=O)NC1c1ccco1 (racemic)	1
CC1=C(C(=O)OC(C)(C)C)C(c2cccs2)NC(=O)N1C (racemic)	12
CCOP(=O)(OCC)C1=C(C)NC(=O)NC1c1ccsc1 (racemic)	3

Continued, values first:

inhibition [%]	Compound
1	CC1=C(C(=O)OCC(C)C)C(c2cccs2)NC(=O)N1C (racemic)
30	CC1=C(C(=O)OCC(C)C)C(c2ccco2)NC(=S)N1 (racemic)
5	COC(=O)C1=C(C)N(C)C(=O)NC1c1ccoc1 (racemic)
1	CCCOC(=O)C1=C(C)NC(=S)NC1c1cccs1 (racemic)
1	CC1=C(C(=O)OC(C)(C)C)C(c2ccco2)NC(=S)N1 (racemic)
1	COC(=O)C1=C(C)NC(=S)NC1c1cccs1 (racemic)
35	CC1=C(C(=O)OCC(C)C)C(c2ccoc2)NC(=S)N1 (racemic)
1	COC(=O)C1=C(C)NC(=S)NC1c1ccsc1 (racemic)
8	CCOP(=O)(OCC)C1=C(C)NC(=O)NC1c1ccoc1 (racemic)
1	CC1=C(C(=O)NC(C)C)C(c2ccoc2)NC(=O)N1 (racemic)

biological target: T3, Adenosine receptor A3 (Homo sapiens) (UniProt P0DMS8); assay: Displacement of [3H]NECA from adenosine A3 receptor expressed in human HeLa cell membranes at 1 uM incubated for 180 mins by scintillation counting method; conditions: Cell membrane
T3 sequence (whole entry): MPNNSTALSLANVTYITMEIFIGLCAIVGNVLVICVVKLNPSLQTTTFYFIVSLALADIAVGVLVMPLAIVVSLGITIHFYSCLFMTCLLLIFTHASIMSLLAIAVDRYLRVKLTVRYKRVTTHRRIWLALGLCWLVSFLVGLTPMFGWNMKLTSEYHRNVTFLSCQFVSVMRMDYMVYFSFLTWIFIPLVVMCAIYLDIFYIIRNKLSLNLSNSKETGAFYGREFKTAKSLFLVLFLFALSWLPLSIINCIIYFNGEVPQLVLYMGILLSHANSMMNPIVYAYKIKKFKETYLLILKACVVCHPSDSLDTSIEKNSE
Method in brief: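 hA3AR in HeLa membranes (3 pmol/mg protein) with 10 nM [3H]NECA (KD 8.7 nM); nonspecific binding with 100 μM R-PIA; incubated 180 min at 25 °C, washed, filtered, radioactivity counted.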

Compound	inhibition [%]
CCC(C)OC(=O)C1=C(C)NC(=O)NC1c1cccs1 (racemic)	7
CCSC(=O)C1=C(C)NC(=O)NC1c1cccs1 (racemic)	1
CC1=C(C(=O)OC(C)(C)C)C(c2ccco2)NC(=O)N1C (racemic)	54
CCC(CC)OC(=O)C1=C(C)NC(=O)NC1c1cccs1 (racemic)	1
CCSC(=O)C1=C(C)NC(=O)NC1c1ccco1 (racemic)	14
CCN(CC)C(=O)C1=C(C)NC(=O)NC1c1cccs1 (racemic)	31
CCC(CC)OC(=O)C1=C(C)NC(=O)NC1c1ccsc1 (racemic)	6
CC1=C(C(=O)C2CC2)C(c2cccs2)NC(=O)N1 (racemic)	15
COC(=O)C1=C(C)N(C)C(=O)NC1c1cccs1 (racemic)	15
COC(=O)C1=C(C)N(C)C(=O)NC1c1ccco1 (racemic)	9
CC1=C(C(=O)OC(C)(C)C)C(c2cccs2)NC(=O)N1C (racemic)	22
CCOP(=O)(OCC)C1=C(C)NC(=O)NC1c1ccsc1 (racemic)	1

Second part, the molecule after the results:

inhibition [%]	Compound
5	CC1=C(C(=O)OCC(C)C)C(c2cccs2)NC(=O)N1C (racemic)
10	CC1=C(C(=O)OCC(C)C)C(c2ccco2)NC(=S)N1 (racemic)
7	COC(=O)C1=C(C)N(C)C(=O)NC1c1ccoc1 (racemic)
10	CCCOC(=O)C1=C(C)NC(=S)NC1c1cccs1 (racemic)
9	CC1=C(C(=O)OC(C)(C)C)C(c2ccco2)NC(=S)N1 (racemic)
1	COC(=O)C1=C(C)NC(=S)NC1c1cccs1 (racemic)
1	CC1=C(C(=O)OCC(C)C)C(c2ccoc2)NC(=S)N1 (racemic)
3	COC(=O)C1=C(C)NC(=S)NC1c1ccsc1 (racemic)
2	CCOP(=O)(OCC)C1=C(C)NC(=O)NC1c1ccoc1 (racemic)
3	CC1=C(C(=O)NC(C)C)C(c2ccoc2)NC(=O)N1 (racemic)
